# Laboratory results from ChEMBL document CHEMBL1649124, “Genetic variability among ampC genes from acinetobacter genomic species 3” (Antimicrob Agents Chemother, 2009).
# Residues, ends and D or L forms follow the SMILES beside them. *: point of attachment. βNA = c1ccc2cc(N*)ccc2c1
# Legend:
# Assay type in all cases: functional
# Acinetobacter pittii [1] = assay: Antibacterial activity against Acinetobacter genomosp. 3 isolate 14 by Etest method
# Summary of the method: (§1)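 MICs for AG3 clinical isolates were read by Etest following the manufacturer's instructions. Isolates were stored at –80°C in 10% Brucella glycerol broth before testing.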
# Acinetobacter pittii [2] = assay: Antibacterial activity against Acinetobacter genomosp. 3 isolate 20 by Etest method; summary of the method: as §1
# Acinetobacter pittii [3] = assay: Antibacterial activity against Acinetobacter genomosp. 3 isolate 21 by Etest method; summary of the method: as §1
# Acinetobacter pittii [4] = assay: Antibacterial activity against Acinetobacter genomosp. 3 isolate 52 by Etest method; summary of the method: as §1
# Acinetobacter pittii [5] = assay: Antibacterial activity against Acinetobacter genomosp. 3 isolate 56 by Etest method; summary of the method: as §1
# Acinetobacter pittii [6] = assay: Antibacterial activity against Acinetobacter genomosp. 3 isolate 60 by Etest method; summary of the method: as §1
# Acinetobacter pittii [7] = assay: Antibacterial activity against Acinetobacter genomosp. 3 isolate 65 by Etest method; summary of the method: as §1
# Acinetobacter pittii [8] = assay: Antibacterial activity against Acinetobacter genomosp. 3 isolate 67 by Etest method; summary of the method: as §1
# Escherichia coli [9] = assay: Antibacterial activity against Escherichia coli DH5alpha by Etest method
# Summary of the method: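 E. coli DH5α host strain, grown at 37°C in LB medium. MICs of β-lactams determined by Etest following the manufacturer's instructions.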
# Acinetobacter pittii [10] = assay: Antibacterial activity against Acinetobacter genomosp. 3 isolate 69 by Etest method; summary of the method: as §1
# Acinetobacter pittii [11] = assay: Antibacterial activity against Acinetobacter genomosp. 3 isolate 90 by Etest method; summary of the method: as §1
# Acinetobacter pittii [12] = assay: Antibacterial activity against Acinetobacter genomosp. 3 isolate 103 by Etest method; summary of the method: as §1
# Acinetobacter pittii [13] = assay: Antibacterial activity against Acinetobacter genomosp. 3 isolate 109 by Etest method; summary of the method: as §1
# Acinetobacter pittii [14] = assay: Antibacterial activity against Acinetobacter genomosp. 3 isolate 128 by Etest method; summary of the method: as §1
# Acinetobacter pittii [15] = assay: Antibacterial activity against Acinetobacter genomosp. 3 isolate 195 by Etest method; summary of the method: as §1
# Acinetobacter pittii [16] = assay: Antibacterial activity against Acinetobacter genomosp. 3 isolate 243 by Etest method; summary of the method: as §1
# Escherichia coli [17] = assay: Antibacterial activity against Escherichia coli DH5alpha carrying ampC gene of Acinetobacter genomosp. 3 isolate 14 by Etest method
# Summary of the method: (§2)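 E. coli DH5α expressing the AG3 isolate ampC gene, PCR-amplified (high-fidelity system, 28 cycles) and cloned into BamHI/HindIII sites of pBGS18 (kanamycin marker) under the CTX-M-14 β-lactamase promoter. Grown at 37°C in LB, with kanamycin 50 µg/ml when needed. β-Lactam MICs determined by Etest per the manufacturer's instructions.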
# Escherichia coli [18] = assay: Antibacterial activity against Escherichia coli DH5alpha carrying ampC gene of Acinetobacter genomosp. 3 isolate 20 by Etest method; summary of the method: as §2
# Escherichia coli [19] = assay: Antibacterial activity against Escherichia coli DH5alpha carrying ampC gene of Acinetobacter genomosp. 3 isolate 56 by Etest method; summary of the method: as §2
# Escherichia coli [20] = assay: Antibacterial activity against Escherichia coli DH5alpha carrying ampC gene of Acinetobacter genomosp. 3 isolate 65 by Etest method; summary of the method: as §2
# Escherichia coli [21] = assay: Antibacterial activity against Escherichia coli DH5alpha carrying ampC gene of Acinetobacter genomosp. 3 isolate 69 by Etest method; summary of the method: as §2
# Escherichia coli [22] = assay: Antibacterial activity against Escherichia coli DH5alpha carrying ampC gene of Acinetobacter genomosp. 3 isolate 103 by Etest method; summary of the method: as §2
# Escherichia coli [23] = assay: Antibacterial activity against Escherichia coli DH5alpha carrying ampC gene of Acinetobacter genomosp. 3 isolate 109 by Etest method; summary of the method: as §2
# Escherichia coli [24] = assay: Antibacterial activity against Escherichia coli DH5alpha carrying ampC gene of Acinetobacter genomosp. 3 isolate 195 by Etest method; summary of the method: as §2
Structure (SMILES),MIC (Acinetobacter pittii [1]),MIC (Acinetobacter pittii [2]),MIC (Acinetobacter pittii [3]),MIC (Acinetobacter pittii [4]),MIC (Acinetobacter pittii [5]),MIC (Acinetobacter pittii [6]),MIC (Acinetobacter pittii [7]),MIC (Acinetobacter pittii [8]),MIC (Escherichia coli [9]) [µg/mL],MIC (Acinetobacter pittii [10]),MIC (Acinetobacter pittii [11]),MIC (Acinetobacter pittii [12]),MIC (Acinetobacter pittii [13]),MIC (Acinetobacter pittii [14]),MIC (Acinetobacter pittii [15]),MIC (Acinetobacter pittii [16]),MIC (Escherichia coli [17]) [µg/mL],MIC (Escherichia coli [18]) [µg/mL],MIC (Escherichia coli [19]) [µg/mL],MIC (Escherichia coli [20]) [µg/mL],further results
CO/N=C(\C(=O)N[C@@H]1C(=O)N2C(C(=O)[O-])=C(C[N+]3(C)CCCC3)CS[C@H]12)c1csc(N)n1,3 µg/mL,4 µg/mL,12 µg/mL,2 µg/mL,2 µg/mL,4 µg/mL,3 µg/mL,4 µg/mL,0.016,3 µg/mL,16 µg/mL,3 µg/mL,2 µg/mL,2 µg/mL,6 µg/mL,3 µg/mL,0.023,0.19,0.023,0.032,MIC (Escherichia coli [21]): 0.023 µg/mL; MIC (Escherichia coli [22]): 0.032 µg/mL; MIC (Escherichia coli [23]): 0.023 µg/mL; MIC (Escherichia coli [24]): 0.032 µg/mL
Cl.Cl.N=C(N)NCCC[C@H](NC(=O)[C@@H](N)Cc1ccccc1)C(=O)Nc1ccc2ccccc2c1 (H-Phe-Arg-βNA),> 400 µg/mL,> 400 µg/mL,> 400 µg/mL,400 µg/mL,> 400 µg/mL,400 µg/mL,> 400 µg/mL,400 µg/mL,,400 µg/mL,> 400 µg/mL,400 µg/mL,400 µg/mL,400 µg/mL,400 µg/mL,> 400 µg/mL,,,,,
CC1(C)S[C@@H]2[C@H](NC(=O)[C@H](N)c3ccccc3)C(=O)N2[C@H]1C(=O)O [AMPICILLIN],,> 256 µg/mL,,,,,,,3,,,> 256 µg/mL,,,,,128,96,96,32,MIC (Escherichia coli [21]): 96 µg/mL; MIC (Escherichia coli [22]): 128 µg/mL; MIC (Escherichia coli [23]): 64 µg/mL; MIC (Escherichia coli [24]): 96 µg/mL
N#CC(C#N)=NNc1cccc(Cl)c1 [CARBONYL CYANIDE M-CHLOROPHENYLHYDRAZONE],400 µM,400 µM,> 400 µM,> 400 µM,> 400 µM,> 400 µM,> 400 µM,> 400 µM,,> 400 µM,> 400 µM,> 400 µM,> 400 µM,> 400 µM,> 400 µM,400 µM,,,,,
CO/N=C(\C(=O)N[C@@H]1C(=O)N2C(C(=O)O)=C(COC(C)=O)CS[C@H]12)c1csc(N)n1 [CEFOTAXIME],24 µg/mL,16 µg/mL,24 µg/mL,12 µg/mL,4 µg/mL,24 µg/mL,12 µg/mL,16 µg/mL,0.064,16 µg/mL,12 µg/mL,16 µg/mL,16 µg/mL,12 µg/mL,24 µg/mL,16 µg/mL,0.75,0.125,0.38,25,MIC (Escherichia coli [21]): 0.38 µg/mL; MIC (Escherichia coli [22]): 0.75 µg/mL; MIC (Escherichia coli [23]): 0.38 µg/mL; MIC (Escherichia coli [24]): 0.75 µg/mL
CO[C@@]1(NC(=O)Cc2cccs2)C(=O)N2C(C(=O)O)=C(COC(N)=O)CS[C@@H]21 [CEFOXITIN],> 256 µg/mL,> 256 µg/mL,> 256 µg/mL,> 256 µg/mL,64 µg/mL,> 256 µg/mL,128 µg/mL,> 256 µg/mL,2,> 256 µg/mL,128 µg/mL,192 µg/mL,> 256 µg/mL,128 µg/mL,> 256 µg/mL,48 µg/mL,32,32,16,3,MIC (Escherichia coli [21]): 16 µg/mL; MIC (Escherichia coli [22]): 32 µg/mL; MIC (Escherichia coli [23]): 24 µg/mL; MIC (Escherichia coli [24]): 24 µg/mL
